From PMC2699564 (Journal of medicinal chemistry, 2009) come the findings set out here.

Data set [1] concerns RIF tumors. The experiment in a line: In vivo biodistribution of ^124I-labeled compounds. Further details: species or system C3H mice. As to conditions: for liver and spleen uptake compared among compounds 1-3: C3H mice; for liver and spleen uptake compared among compounds 1-3 / tumor uptake compared among compounds 1-3: 24-96 h post injection; for tumor uptake compared among compounds 1-3 / tumor uptake: RIF tumor; for tumor uptake: ^124I-labeled, i.v. The gist of the method:
(§1)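 ¹²⁴I-labeled test compound (radiochemical purity >95%, in saline with 10% ethanol) given via tail vein at 15–200 μCi; 3–4 mice per compound/time point. Sacrificed at 24, 48, 72 and 96 h. Blood, tumor, heart, liver, spleen, kidney, lung, muscle, gut and stomach removed and weighed. Activity measured by gamma well counter; uptake expressed as %ID/g; mean of 3 or 4 mice.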

The test system of data set [2] is RIF cells. The data set is described as follows: In vitro cell uptake by fluorescence, RIF cells. The data set is classed as cell-based. The method in brief:
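RIF cells incubated with test compound; cellular uptake read by fluorescence at 3 and 24 h post-incubation.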

For data set [3], the system named is radiation-induce fibrosarcoma (RIF) cells. The experiment in a line: In vitro photosensitizing efficacy. In kind it is cell-based. The note with it: 24 h incubation, 0.25 μM (Figure 8), light 0-4 J/cm^2, MTT.
Data set [4] relates to RIF tumors. The data set is described as follows: In vivo PDT efficacy. Further details: species or system C3H mice. As to conditions: for toxicity (deaths post PDT): 135 J/cm^2, five mice/group; for tumor free mice (tumor cure) / tumor free mice (tumor cure) at day 60: 665 nm, 135 J/cm^2, 75 mW/cm^2 at 24 h post-injection, five mice/group. The method in brief:
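Female C3H/HeJ mice received 2×10^5 RIF cells intradermally in HBSS lacking Ca²⁺/Mg²⁺. At 4–5 mm tumors, hair was removed and test compound given i.v. the day before light, at 0.5, 1.0 or 1.5 μmol/kg, five mice/group. At 24 h, mice were restrained unanaesthetised and tumor irradiated with dye laser at 665 nm: 1 cm², 75 mW/cm², 135 J/cm², 30 min. Mice were watched daily for weight loss, scabbing and regrowth; V = (L × W²)/2. Sacrificed at 400 mm³; cured if no regrowth by day 60.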

The subject of data set [5] is Colon-26 cells. The experiment in a line: In vitro cell uptake, Colon-26 cells. In kind it is cell-based.
Data set [6] relates to Colon-26 tumors. The experiment in a line: In vivo biodistribution of ^124I-labeled 1. More on the design: species or system BALB/c mice. The note with it: for tumor uptake: Colon-26 tumor, ^124I-labeled, i.v. The method in brief:
as §1

Data set [7] has as its system RIF tumor. The data set is described as follows: microPET imaging, RUV and relative tumor activity, RIF tumor. The data set is classed as in vivo.
For data set [8], the system named is Colon-26 tumor. The data set is described as follows: microPET imaging, RUV and relative tumor activity, Colon-26 tumor. In kind it is in vivo.

Take `CCC1=C(C)c2cc3[nH]c(cc4nc(c5c6[nH]c(cc1n2)c(C)c6C(=O)C5)[C@@H](CCC(=O)N[C@@H]1O[C@H](CO)[C@H](O)[C@H](O)[C@H]1O)[C@@H]4C)c(C)c3C(C)OCc1cccc([124I])c1` (some centres unmarked) [Compound 3, {1′-(m-iodobenzyloxy)ethyl}-17[2]-(1-amino-1-deoxy)galactosamide-pyro pheophorbide-a]: in data set [1], the “liver and spleen uptake compared among compounds 1-3” value was “considerably higher liver and spleen uptake at all time points”. Besides, the “tumor uptake compared among compounds 1-3” value in data set [1] is “higher uptake values at the 72 and 96 hrs time points”. In addition, the “cell uptake compared to compound 1” value in data set [2] and in data set [5] was “higher uptake” each time. The “in vitro PDT efficacy compared to 1” value in data set [3] was “more effective than the corresponding non-carbohydrate analog 1”. Moreover, the “toxicity (deaths post PDT)” value in data set [4] (1.00 μmole/kg i.v.) is “all five mice died within 24h post PDT”; in data set [4] (1.5 μmol/kg i.v.), “all five mice died within 24 h post light treatment”.

As to `CCC1=C(C)c2cc3[nH]c(cc4nc(c5c6[nH]c(cc1n2)c(C)c6C(=O)C5)[C@@H](CCC(=O)OC)[C@@H]4C)c(C)c3C(C)OCc1cccc([124I])c1` (some centres unmarked) [Compound 1, 3-{1′-(m-iodobenzyloxy)ethyl}pyropheophorbide-a methyl ester], the “tumor uptake compared among compounds 1-3” value in data set [1] is “highest tumor uptake value at 24 and 48 hrs time points”. In addition, the tumor uptake in data set [1] (24 h post injection) is given as 4.1 %ID/g; in data set [1] (48 h post injection), 2.1 %ID/g; in data set [1] (72 h post injection), 0.8 %ID/g; in data set [1] (96 h post injection), 0.6 %ID/g; in data set [6] (24 h post injection) it was 4.6 %ID/g; in data set [6] (48 h post injection), 4.4 %ID/g. The tumor uptake was determined as 2.5 %ID/g in data set [6] (72 h post injection) and 2.0 %ID/g in data set [6] (96 h post injection). Besides, the “tumor uptake in Colo-26 relative to RIF” value in data set [6] (72 h post injection) and in data set [6] (96 h post injection) was 3 fold throughout. In addition, in data set [6] (^124I-labeled 1), the “blood uptake, BALB/c vs C3H mice” value is “slightly higher blood uptake in BALB/c mice than C3H mice”. The “uptake in other organs, BALB/c vs C3H mice” value in data set [6] (^124I-labeled 1) is “lower uptake in BALB/c mice than the C3H mice”. Further, the “relative tumor activity (tumor activity to whole body activity in image)” value in data set [7] (RIF tumor, ^124I-1 about constant over three scans in 3 days) was approximately 0.035. For the same molecule, in data set [7] (both tumor models (RIF and Colon-26), post injection), the “time of best tumor contrast in PET images” value was 72 h. Moreover, in data set [8] (24-96 h), the “relative tumor activity over time” value is “increasing relative quantity of activity in the tumor”. For the same molecule, the “relative uptake value (RUV) compared with RIF tumor” value in data set [8] (after 48 hours of injection) was “higher RUV values than RIF tumor”. Also, the “tumor free mice (tumor cure)” value in data set [4] (1.00 μmole/kg i.v.) is “one out of five mice was tumor free”. For the same molecule, in data set [4] (1.5 μmol/kg i.v.), the “tumor free mice (tumor cure) at day 60” value is listed as “four out of five mice were tumor free”.

Regarding `CCC1=C(C)c2cc3[nH]c(cc4nc(c5c6[nH]c(cc1n2)c(C)c6C(=O)C5)[C@@H](CCC(=O)N[C@@H]1[C@@H](O)[C@H](O)[C@@H](CO)O[C@H]1O)[C@@H]4C)c(C)c3C(C)OCc1cccc([124I])c1` (some centres unmarked) [Compound 2, 3-{1′-(m-iodobenzyloxy)ethyl}-17[2]-(2-amino-2-deoxy)glucosamide-pyropheo phorbide-a], the “liver and spleen uptake compared among compounds 1-3” value in data set [1] is “lower spleen and liver uptake than 3 but higher than that of 1”. Moreover, the “tumor uptake compared among compounds 1-3” value in data set [1] is listed as “least tumor uptake among all compounds at all time points”. Moreover, the “cell uptake compared to compound 1” value in data set [2] and in data set [5] was “higher uptake” each time. Further, the “in vitro PDT efficacy compared to 1” value in data set [3] is on record as “more effective than the corresponding non-carbohydrate analog 1”. For the same molecule, the “tumor free mice (tumor cure)” value is “one out of five mice was tumor free” in data set [4] (0.50 μmole/kg i.v.) and “two out of five mice were tumor free” in data set [4] (1.00 μmole/kg i.v.). The “toxicity (deaths post PDT)” value in data set [4] (1.5 μmol/kg i.v.) is “two mice died within 24 h post PDT”. In data set [4] (1.5 μmol/kg i.v.), the “tumor free mice (tumor cure) at day 60” value is “two out of remaining three mice were tumor free”.
